Calls of active or inactive are those of the source. The calls are words filed in the database; no cut-off is given here.
Tests used:
Mus musculus [1] = experiment: In vivo activation of iNKT cells in C57BL/6 mouse assessed as stimulation of IFNgamma production in serum at 5 ug, ip after 16 hrs by ELISA relative to alpha-GalCer; assay type: functional, organism-based
In short: (§1)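 C57BL/6 mice, 5–12 weeks old, in-house bred or purchased. Glycolipid dissolved in PBS with DMSO, given intraperitoneally at 5 μg per mouse. Mice bled 4 h (IL-4) and 16 h (IFN-γ) after injection; cytokines measured in serum. At least 2 separate experiments, 5–8 mice per group per glycolipid.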

Mus musculus [2] = experiment: In vivo activation of iNKT cells in C57BL/6 mouse assessed as stimulation of IL4 production in serum at 5 ug, ip after 4 hrs by ELISA; assay type: functional, organism-based; in short: as §1

| Structure (SMILES) | Activity (Mus musculus [1]) | Activity (Mus musculus [2]) |
| --- | --- | --- |
| CCCCCCCCCCCCCCCCCCCCCCCCCC(=O)N[C@@H](CO[C@H]1O[C@H](COC(=O)Nc2cccc3ccccc23)[C@H](O)[C@H](O)[C@H]1O)[C@H](O)[C@H](O)CCCCCCCCCCCCCC | Active | Active |
| CCCCCCCCCCCCCCCCCCCCCCCCCC(=O)N[C@@H](CO[C@H]1O[C@H](C(=O)NCc2ccc(Cl)c(Cl)c2)[C@H](O)[C@H](O)[C@H]1O)[C@H](O)[C@H](O)CCCCCCCCCCCCCC | inactive | inactive |
| CCCCCCCCCCCCCCCCCCCCCCCCCC(=O)N[C@@H](CO[C@H]1O[C@H](C(=O)Nc2ccc(Cl)c(Cl)c2)[C@H](O)[C@H](O)[C@H]1O)[C@H](O)[C@H](O)CCCCCCCCCCCCCC | inactive | inactive |
| CCCCCCCCCCCCCCCCCCCCCCCCCC(=O)N[C@@H](CO[C@H]1O[C@H](COC(=O)Nc2ccc(Cl)cc2)[C@H](O)[C@H](O)[C@H]1O)[C@H](O)[C@H](O)CCCCCCCCCCCCCC | Active | Active |
| CCCCCCCCCCCCCCCCCCCCCCCCCC(=O)N[C@@H](CO[C@H]1O[C@H](COC(=O)Nc2ccncc2)[C@H](O)[C@H](O)[C@H]1O)[C@H](O)[C@H](O)CCCCCCCCCCCCCC | Active | Active |
| CCCCCCCCCCCCCCCCCCCCCCCCCC(=O)N[C@@H](CO[C@H]1O[C@H](C(=O)NCc2ccsc2)[C@H](O)[C@H](O)[C@H]1O)[C@H](O)[C@H](O)CCCCCCCCCCCCCC | Active | inactive |
| CCCCCCCCCCCCCCCCCCCCCCCCCC(=O)N[C@@H](CO[C@H]1O[C@H](C(=O)NCc2ccccc2)[C@H](O)[C@H](O)[C@H]1O)[C@H](O)[C@H](O)CCCCCCCCCCCCCC | inactive | inactive |
| CCCCCCCCCCCCCCCCCCCCCCCCCC(=O)N[C@@H](CO[C@H]1O[C@H](C(=O)NCCc2ccccc2)[C@H](O)[C@H](O)[C@H]1O)[C@H](O)[C@H](O)CCCCCCCCCCCCCC | inactive | inactive |
| CCCCCCCCCCCCCCCCCCCCCCCCCC(=O)N[C@@H](CO[C@H]1O[C@H](C(=O)Nc2ccccc2)[C@H](O)[C@H](O)[C@H]1O)[C@H](O)[C@H](O)CCCCCCCCCCCCCC | Active | inactive |
| CCCCCCCCCCCCCCCCCCCCCCCCCC(=O)N[C@@H](CO[C@H]1O[C@H](C(=O)NCc2cccc3ccccc23)[C@H](O)[C@H](O)[C@H]1O)[C@H](O)[C@H](O)CCCCCCCCCCCCCC | inactive | inactive |

— ChEMBL document CHEMBL3588843, “Synthesis of C-5″ and C-6″-modified α-GalCer analogues as iNKT-cell agonists” (Bioorg Med Chem, 2015)
